Data on three molecules can be found in ChEMBL document CHEMBL1149101, “New antibacterial agents derived from the DNA gyrase inhibitor cyclothialidine” (J Med Chem, 2004).

The structures appear in SMILES notation. Values after ≈ are worked out from the molar mass of the structure shown. Some results are limits rather than exact numbers.

Experiment [1] can be described thus: Minimum inhibitory concentration against Enterococcus faecalis.
Experiment [2] can be described thus: Range for minimum inhibitory concentration against Enterococcus faecalis; 1-4. Type of experiment: functional.
The test system of a further experiment is Escherichia coli. The experiment can be described thus: Minimum inhibitory concentration against Escherichia coli 25922. Type of experiment: functional. In a few lines: (§1)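 NCCLS agar dilution on Mueller–Hinton agar, compound incorporated into melted medium at 50 °C. Inoculum about 10⁴ CFU/spot from diluted overnight cultures, multipoint-applied.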
Experiment [3] relates to Stenotrophomonas maltophilia. The experiment can be described thus: Minimum inhibitory concentration against Xanthomonas maltophilia AC739. It is filed as functional. In a few lines:
as §1

Experiment [4] in a line: Range for minimum inhibitory concentration against Staphylococcus aureus; 0.5-2. It is filed as functional.
For experiment [5], the system named is Staphylococcus aureus. Put plainly: In vivo effective dose was determined in septicaemic mice (Staphylococcus aureus Smith) when administration iv. It is filed as functional. In a few lines:
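Compound given iv as a gelatine microsuspension at 1 and 3 h post-challenge, 5 mice per group. ED50 (mg/kg) from day-4 survival by probit analysis.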

Another experiment is filed under the species Mus musculus. Put plainly: Percentage of binding to the mice plasma protein was determined. It is filed as functional.
The subject of experiment [6] is Staphylococcus aureus. Put plainly: Minimum inhibitory concentration against Staphylococcus aureus. It is filed as functional.
Experiment [7] deals with Enterococcus faecalis. Put plainly: Minimum inhibitory concentration against Enterococcus faecalis. It is filed as functional. In a few lines: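 Agar dilution per NCCLS on Mueller–Hinton agar, strain E. faecalis 6 (listed as S. faecalis 6). Compound incorporated into melted medium at 50 °C just before pouring plates. Inoculum about 10⁴ CFU/spot from diluted overnight culture, applied with multipoint inoculator.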

The next experiment relates to Streptococcus pyogenes. The experiment can be described thus: Minimum inhibitory concentration against Streptococcus pyogenes b15. As to conditions: Streptococcus pyogenes; read-out: MIC.
Experiment [8] concerns Staphylococcus aureus. Put plainly: Minimum inhibitory concentration against Staphylococcus aureus ATCC 25923. It is filed as functional. In a few lines:
as §1

Experiment [9] deals with DNA gyrase (Escherichia coli) (UniProt P0AES6+P0AES4).
Another experiment deals with HeLa. The experiment can be described thus: Cytotoxicity in HeLa cells. Type of experiment: cell-based.
Experiment [10] has as its system Staphylococcus epidermidis. Put plainly: Minimum inhibitory concentration against Staphylococcus epidermidis 16/2. Type of experiment: functional. In a few lines: as §1
Experiment [11] concerns Staphylococcus aureus. Put plainly: Minimum inhibitory concentration against Staphylococcus aureus Smith. Type of experiment: functional. In a few lines:
as §1

Experiment [12] has as its system Enterococcus faecalis. Put plainly: Minimum inhibitory concentration against Enterococcus faecalis 6. Type of experiment: functional. In outline:
as §1

The nature of experiment [13]: Range for minimum inhibitory concentration against Enterococcus faecium; 2-8. It is filed as functional.
A short description of experiment [14]: Range for minimum inhibitory concentration against Enterococcus faecalis;4-8. Type of experiment: functional.
The mark [15] stands for this setting: Staphylococcus aureus, ATCC 25923, read-out: MIC.
The mark [16] stands for this setting: Staphylococcus aureus, read-out: MIC.

Turning to `CN[C@H](CC(C)C)C(=O)N[C@H]1C(=O)N[C@@H](CC(N)=O)C(=O)N[C@H]2C(=O)N[C@H]3C(=O)N[C@H](C(=O)N[C@H](C(=O)O)c4cc(O)cc(O)c4-c4cc3ccc4O)[C@H](O)c3ccc(c(Cl)c3)Oc3cc2cc(c3O[C@@H]2O[C@H](CO)[C@@H](O)[C@H](O)[C@H]2O[C@H]2C[C@](C)(N)[C@H](O)[C@H](C)O2)Oc2ccc(cc2Cl)[C@H]1O` [VANCOMYCIN], the values for the MIC90 (in [1]; against Staphylococcus aureus [6]) were 4 µg/mL (≈ 2.76 µM) and 2 µg/mL (≈ 1.38 µM), respectively. The figures for the Range in experiment [2] and in experiment [4] were 4 µg/mL and 2 µg/mL, respectively. For the same molecule, the MIC (against Escherichia coli; in experiment [3]) was > 64 µg/mL each time. Also, it took a dose of 1.5 mg/kg to reach the 50% effect level in the experiment on Staphylococcus aureus [5] (ED50). In the experiment listed under Mus musculus, the Activity stood at 25%. Further, the MIC50 (usually an inhibitory concentration at the 50% level, which refers to growth in some studies and to a panel of isolates in others) in the experiment with Staphylococcus aureus [6] was 1 µg/mL (≈ 0.69 µM); with Enterococcus faecalis [7] it was 2 µg/mL (≈ 1.38 µM).

Consider `COC(=O)[C@@H]1CSCc2c(O)cc(OC)c(C)c2C(=O)OCCCCC(=O)N1`, for which the MIC (in general, the lowest concentration that inhibits growth of the organism) in the experiment on Streptococcus pyogenes is 4 µg/mL (≈ 9.72 µM); in the experiment with Staphylococcus aureus [8] it was 4 µg/mL (≈ 9.72 µM); in the experiment with Staphylococcus aureus [8] (setting [15]), 4 µg/mL (≈ 9.72 µM); in the experiment with Escherichia coli, > 64 µg/mL; in [3] it was 16 µg/mL (≈ 38.9 µM); in experiment [10], 1 µg/mL (≈ 2.43 µM). Moreover, the MIC with Staphylococcus aureus [11] was 2 µg/mL (≈ 4.86 µM); in the experiment with Staphylococcus aureus [11] (setting [16]), 2 µg/mL (≈ 4.86 µM); in the experiment on Enterococcus faecalis [12], 4 µg/mL (≈ 9.72 µM). This molecule also registered an MNEC in experiment [9] of 0.05 µg/mL. The IC50 (as a rule, the concentration that inhibits the measured activity by half) with HeLa was > 50 µg/mL.

For `CO[C@@H]1[C@@H](OC(N)=O)[C@@H](O)[C@H](Oc2ccc3c(O)c(NC(=O)c4ccc(O)c(CC=C(C)C)c4)c(=O)oc3c2C)OC1(C)C` [NOVOBIOCIN], the MIC in the experiment on Streptococcus pyogenes was 1 µg/mL (≈ 1.63 µM); with Staphylococcus aureus [8] (setting [15]), 0.25 µg/mL (≈ 0.408 µM); against Escherichia coli, > 64 µg/mL; in [3], > 64 µg/mL; in experiment [10], 0.25 µg/mL (≈ 0.408 µM); with Staphylococcus aureus [11] (setting [16]) it was 0.12 µg/mL (≈ 0.196 µM). The molecule also showed an MIC against Enterococcus faecalis [12] of 4 µg/mL (≈ 6.53 µM). Further, the Range in experiment [13] and in [14] was 8 µg/mL throughout. In addition, the ED50 (as a rule, the dose at which the effect has come halfway, by size or by number of responders) in the experiment with Staphylococcus aureus [5] is 3 mg/kg. The MIC50 with Enterococcus faecalis [7] stood at 4 µg/mL (≈ 6.53 µM). The MIC90 (commonly the lowest concentration that inhibits either 90% of growth or 90% of the strains tested, depending on the study) in the experiment on Enterococcus faecalis [7] came to 8 µg/mL (≈ 13.1 µM).
